# Entries after “also recorded” stand apart in the source; their conditions may differ.
# What was measured:
# [1] = test system: endogenous NRMT (293LT cells); test: Co-precipitation of endogenous NRMT with FLAG-tagged substrate proteins; type: binding; conditions: C-terminally FLAG-tagged protein expressed in 293LT cells
# Method in brief: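 C-terminally FLAG-tagged RCC1 or VRK2 expressed in 293LT cells, immunoprecipitated with anti-FLAG, and run on 10% polyacrylamide gel with Coomassie staining. On-bead material washed 3× with 100 mM ammonium bicarbonate (pH 8.0), then reduced, carbamidomethylated and digested with endoproteinase Glu-C (enzyme:protein 1:20). Peptides acidified to pH 3.5 and analysed by nano-LC-MS on C18 capillary columns.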
# [2] = test system: N-terminus of protein expressed in 293LT cells; type: cell-based; conditions: MS
# Method in brief: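 FLAG-tagged constructs were transfected into 293LT cells by calcium phosphate and immunoprecipitated on anti-FLAG beads. Bead-bound protein was reduced, carbamidomethylated and Glu-C digested (1:20). Peptides went to nanoflow reverse-phase HPLC-microESI with a high-resolution MS scan, then 5–10 data-dependent CAD/ETD MS2 scans. Spectra were interpreted manually. Each form's summed extracted-ion-chromatogram area over all charge states was divided by the peptide's total area.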
# [3] = test system: N-terminal methylation in mouse spleen; conditions: mouse spleen lysate/extract, MS
# Method in brief: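 Proteins from mouse spleen extract were immunoprecipitated with anti-me3-SPK antibody. On-bead samples were washed in 100 mM ammonium bicarbonate pH 8.0, reduced, carbamidomethylated and digested with Glu-C (1:20). Peptides were analysed by nanoflow reverse-phase HPLC with CAD/ETD tandem MS. N-terminal modifications were assigned by manual interpretation of the spectra.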
# FLAG-tagged NRMT = test: Co-precipitation of endogenous proteins with FLAG-tagged NRMT; type: binding; conditions: FLAG-tagged NRMT expressed in 293LT cells; Coomassie-stained gel
# Method in brief: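 NRMT carrying a C-terminal FLAG tag was expressed in 293LT cells. Endogenous partner proteins were co-immunoprecipitated with it. Immunoprecipitates were resolved on a 10% polyacrylamide gel and stained with Coomassie blue.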
# N-terminus of protein = conditions: yeast and mammals; ref [24],[25]; cited from earlier work
Molecule,capture / co-precipitation of endogenous NRMT (in words) [1],N-terminal acetylation reported (in words) (N-terminus of protein),also measured
"MLC9: Myosin Light Chain isoform (protein, 100% N-terminally acetylated (by MS); left off: FLAG, C-terminal, kept) MSSKRAKAKTTKKRPQRATSNVFAMFDQSQIQEFKEAFNMIDQNRDGFIDKEDLHDMLASLGKNPTDEYLEGMMSEAPGPINFTMFLTMFGEKLNGTDPEDVIRNAFACFDEEASGFIHEDHLRELLTTMGDRFTDEEVDEMYREAPIDKKGNFNYVEFTRILKHGAKDKDD",cannot IP endogenous NRMT,–,"N-terminal modification (in words) ([2]; 293LT cells, immunoprecipitated protein): not N-terminally methylated; N-terminal acetylation ([2]; over-expressed in 293LT cells): 100%; N-terminal methylation in vivo (in words) [3]: methylated at the N-terminus in vivo; also recorded: N-terminally methylated"
"RCC1-FLAG: FLAG-tagged RCC1, possesses a S-P-K motif (protein, left off: FLAG, C-terminal, kept) SPKRIAKRRSPPADAIPKSKKVKVSHRSHSTEPGLVLTLGQGDVGQLGLGENVMERKKPALVSIPEDVVQAEAGGMHTVCLSKSGQVYSFGCNDEGALGRDTSVEGSEMVPGKVELQEKVVQVSAGDSHTAALTDDGRVFLWGSFRDNNGVIGLLEPMKKSMVPVQVQLDVPVVKVASGNDHLVMLTADGDLYTLGCGEQGQLGRVPELFANRGGRQGLERLLVPKCVMLKSRGSRGHVRFQDAFCGAYFTFAISHEGHVYGFGLSNYHQLGTPGTESCFIPQNLTSFKNSTKSWVGFSGGQHHTVCMDSEGKAYSLGRAEYGRLGLGEGAEEKSIPTLISRLPAVSSVACGASVGYAVTKDGRVFAWGMGTNYQLGTGQDEDAWSPVEMMGKQLENRVVLSVSSGGQHTVLLVKDKEQS",efficiently captured endogenous NRMT,–,capture / co-precipitation of endogenous NRMT (in words) ([1]; listed as RCC1): NRMT is co-precipitated
"Mina53: possesses a potential N-terminal methylation motif, MPKKAKPT (protein) MPKKAKPTGSGKEEGPAPCKQMKLEAAGGPSALNFDSPSSLFESLISPIKTETFFKEFWEQKPLLIQRDDPALATYYGSLFKLTDLKSLCSRGMYYGRDVNVCRCVNGKKKVLNKDGKAHFLQLRKDFDQKRATIQFHQPQRFKDELWRIQEKLECYFGSLVGSNVYITPAGSQGLPPHYDDVEVFILQLEGEKHWRLYHPTVPLAREYSVEAEERIGRPVHEFMLKPGDLLYFPRGTIHQADTPAGLAHSTHVTISTYQNNSWGDFLLDTISGLVFDTAKEDVELRTGIPRQLLLQVESTTVATRRLSGFLRTLADRLEGTKELLSSDMKKDFIMHRLPPYSAGDGAELSTPGGKLPRLDSVVRLQFKDHIVLTVLPDQDQSDEAQEKMVYIYHSLKNSRETHMMGNEEETEFHGLRFPLSHLDALKQIWNSPAISVKDLKLTTDEEKESLVLSLWTECLIQVV",unable to capture endogenous NRMT,–,"co-precipitation with FLAG-tagged NRMT (in words) (FLAG-tagged NRMT): co-precipitates; also recorded: co-precipitated with FLAG-tagged NRMT; cleavage of the initial Met residue ([2]; both samples, data not shown): 100%"
"PTPCAAX2: protein tyrosine phosphatase PTPCAAX2 (protein, UniProt Q12974 1-164, looked up) Protein tyrosine phosphatase …: MNRPAPVEISYENMRFLITHNPTNATLNKFTEELKKYGVTTLVRVCDATYDKAPVEKEGIHVLDWPFDDGAPPPNQIVDDWLNLLKTKFREEPGCCVAVHCVAGLGRAPVLVALALIECGMKYEDAVQFIRQKRRGAFNSKQLLYLEKYRPKMRLRFRDTNGHC",–,reported to be N-terminally acetylated,–
"TSNAX protein: protein with SNK-N-terminus (protein, UniProt Q99598 1-290, looked up) Translin-associated protein X: MSNKEGSGGFRKRKHDNFPHNQRREGKDVNSSSPVMLAFKSFQQELDARHDKYERLVKLSRDITVESKRTIFLLHRITSAPDMEDILTESEIKLDGVRQKIFQVAQELSGEDMHQFHRAITTGLQEYVEAVSFQHFIKTRSLISMDEINKQLIFTTEDNGKENKTPSSDAQDKQFGTWRLRVTPVDYLLGVADLTGELMRMCINSVGNGDIDTPFEVSQFLRQVYDGFSFIGNTGPYEVSKKLYTLKQSLAKVENACYALKVRGSEIPKHMLADVFSVKTEMIDQEEGIS",–,reported to be N-terminally acetylated,–
"ENSA protein: protein with SQK-N-terminus (protein, UniProt O43768 2-121, looked up) Alpha-endosulfine: SQKQEEENPAEETGEEKQDTQEKEGILPERAEEAKLKAKYPSLGQKPGGSDFLMKRLQKGQKYFDSGDYNMAKAKMKNKQLPSAGPDKNLVTGDHIPTPQDLPQRKSSLVTSKLAGGQVE",–,reported to be N-terminally acetylated,–

# Source: paper PMC3447998 (Biochemistry, 2012)
